# A selection: hits, their analogues and other compounds. The true share with any hit is near 1.9%.
# M5 ag = CHRM5 agonism in calcium assay; P08912; CHO-K1 hM5 cells, Fluo-8 calcium fluorescence; 0% DMSO wells, 100% maximal acetylcholine response; activation, % at 3 µM; actives 0.19% (n = 360,000);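 active = activation above the run's mean over test compounds plus 3 SD, cut at about 23% in these data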;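 note: signal is peak over basal fluorescence ratio across the kinetic read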
# CHRM5 PAM = potentiates acetylcholine response at human M5 receptor | P08912 | CHO-K1 hM5, Fluo-8 calcium, ACh EC20 PAM; 0% = ACh EC20, 100% = ACh EC100 | activation, % at 3 µM | actives 0.3% (n = 360,000) | AID 624038;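 active = activation above the run cutoff, the mean activation of all test compounds plus 3 SD, cut at about 18% in these data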
#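 Assay system: CHO-K1 hM5 cells. Also added: acetylcholine at EC20 concentration, added after compound. Dosing: 3 µM, single dose. Times: compound preincubation 140 s before EC20 acetylcholine addition. Signal: Fluo-8 calcium fluorescence. Measure: % activation relative to EC20 and EC100 ACh responses. Repeats: singlicate, one well per test compound.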
# CHRM4 agonist = agonists of human muscarinic M4 receptor (CHRM4) | P08173 | CHO-K1 hM4/Gqi5, Fluo-8 calcium fluorescence; vehicle 0%, full acetylcholine response 100% | activation, % at 3 µM | actives 0.14% (n = 360,000) | AID 624127;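 active = activation above the run mean over all test wells plus 3 SD, cut at about 32% in these data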;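 note: peak over basal fluorescence ratio per well then scaled between controls; 0% = DMSO wells and 100% = acetylcholine at EC100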
# Target sequence (P08173 whole entry, looked up): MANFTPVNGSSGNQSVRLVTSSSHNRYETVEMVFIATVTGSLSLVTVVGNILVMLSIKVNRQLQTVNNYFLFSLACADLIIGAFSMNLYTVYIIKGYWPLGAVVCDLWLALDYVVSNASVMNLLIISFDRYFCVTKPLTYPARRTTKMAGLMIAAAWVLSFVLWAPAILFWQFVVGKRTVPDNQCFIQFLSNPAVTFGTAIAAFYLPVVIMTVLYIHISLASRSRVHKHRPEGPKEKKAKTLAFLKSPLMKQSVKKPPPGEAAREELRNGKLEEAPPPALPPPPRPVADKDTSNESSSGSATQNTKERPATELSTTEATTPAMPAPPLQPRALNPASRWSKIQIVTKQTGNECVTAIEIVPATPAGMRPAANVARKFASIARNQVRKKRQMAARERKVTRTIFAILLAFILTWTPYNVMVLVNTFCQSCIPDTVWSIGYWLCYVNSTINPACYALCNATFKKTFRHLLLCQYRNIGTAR
# M4 antag = antagonists of human muscarinic M4 receptor (CHRM4). actives 0.73% (n = 360,000). inhibition, % at 3 µM. P08173. AID 624125. CHO-hM4 cells, ACh EC80, Fluo-8 calcium fluorescence;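 active = inhibition above its plate's cutoff, the mean inhibition of sample wells plus 3 SD, cut at about 27% in these data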;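 note: 0% = acetylcholine EC80 with DMSO and 100% = DMSO without agonist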
# CHRM5 antagonist = CHRM5 antagonism in calcium assay; CHO-hM5 cells, Fluo-8 calcium fluorescence, ACh EC80; inhibition, % at 3 µM; actives 0.59% (n = 360,000);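 active = inhibition above a per-plate cutoff, the mean of that plate's test compounds plus 3 SD, cut at about 27% in these data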;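 note: 0% = acetylcholine EC80 with DMSO and 100% = DMSO without agonist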
# M4 PAM = potentiates acetylcholine response at human M4 receptor; actives 0.4% (n = 360,000); P08173; activation, % at 3 µM; CHO-K1 hM4/Gqi5, Fluo-8 calcium fluorescence, ACh EC20; 0% = ACh EC20, 100% = maximal ACh;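 active = activation above its plate's cutoff, the mean activation of sample wells plus 3 SD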
# * = called active by the depositor.
SMILES,M5 ag,CHRM5 PAM,CHRM4 agonist,M4 antag,CHRM5 antagonist,M4 PAM
CC1CCCC(NC(=O)COC(=O)c2ccc(Br)o2)C1C (stereo not drawn),-1.3,3.6,1.6,-3.1,14.9,22.3*
O=C(CCSCc1ccccc1Cl)N1CCN(c2cccc(Cl)c2)CC1,-0.7,-0.5,-0.2,-16.6,-11.1,23.1*
CCOC(=O)C1CCN(CC(=O)Nc2cc(S(=O)(=O)N3CCOCC3)ccc2C)CC1,1.9,19.4*,2.2,-10.5,-6.4,5.0
CCOC(=O)c1c(C)[nH]c(C)c1C(=O)CSc1ncccn1,-0.1,24.9*,1.5,-13.4,-0.7,5.6
CCSc1nsc(NC(=O)Nc2ccccc2F)n1,2.9,-23.3,13.7,2.8,18.2,-7.0
Cn1c(=O)c(NCCc2ccccc2)c2c3c(cccc31)C(=O)c1ccccc1-2,92.9*,-26.3,150.8*,75.8*,74.3*,-23.5
CCOC(=O)N1CCC(N2CCN(Cc3ccc(F)c(F)c3)C(CCO)C2)CC1 (stereo not drawn),-8.9,3.2,1.5,-1.4,-2.4,1.8
Cc1cc(C(=O)N/N=C/c2c(C)nn(-c3ccccc3)c2C)n[nH]1,-1.7,18.7*,1.3,-2.0,-13.4,-6.2
Cc1ccc(NC(=O)C(C)OC(=O)c2nc(Cl)ccc2Cl)cc1S(=O)(=O)N1CCOCC1 (stereo not drawn),1.2,-6.1,8.1,13.5,17.9,-3.0
COc1cc([N+](=O)[O-])cc(/C=C2/SC(=S)N(Cc3ccccc3)C2=O)c1O,9.0,-4.8,32.2*,22.6,11.3,-19.6
COC(=O)c1ccc(CN2CCN(C3CCCCC3)C(CCO)C2)cc1 (stereo not drawn),-21.2,7.2,0.1,60.5*,-7.6,-50.3
CCNc1nc(CN2CCCCC2)nc2scc(-c3ccccc3)c12,-8.3,-8.4,2.9,26.7*,1.6,-18.9
CCC1(c2ccc(F)cc2)NC(=O)N(CC(=O)N2CCc3ccccc32)C1=O (stereo not drawn),37.9*,-8.3,31.9,-9.8,-1.1,-1.9
COc1ccc2sc(C)nc2c1NC(C)=O,-2.2,-1.6,0.2,-4.2,2.9,4.9
CCc1cc(C(=O)Cc2nc3ccccc3s2)c(O)cc1OCC(=O)O,3.2,-0.3,1.1,36.1*,-3.3,6.5
COc1ccc(-c2nn(-c3ccccc3)cc2C(=O)NC(=S)NNC(=O)c2ccncc2)cc1,12.6,-9.4,33.4*,8.1,8.6,-12.4
Oc1ccc(Cl)cc1CNCc1ccc(Cl)cc1,11.4,-0.2,8.1,-1.3,8.7,5.1
CC(=O)Nc1ccc(S(=O)(=O)N2CCN(C34CC5CC(CC(C5)C3)C4)CC2)cc1,-9.0,4.2,0.8,-3.2,-5.1,-3.9
CCN(C(=O)CSc1nc2ccccc2c(=O)n1Cc1ccc(C)cc1)C1CCS(=O)(=O)C1 (stereo not drawn),-3.9,-1.4,0.5,-0.5,4.8,1.1
COc1ccc(-c2csc(N(CCCN(C)C)C(=O)c3ccccc3C)n2)cc1,-5.6,-2.6,15.6,5.5,9.2,-11.3
CCNc1nc(=S)nc(NC(C)C)[nH]1,2.1,18.1*,0.1,-2.1,-8.2,10.6
CCOC(=O)c1ccc(N(C(=O)c2cnccn2)C(C(=O)NC2CCCCC2)c2cn(C)nc2C)cc1 (stereo not drawn),-0.8,3.1,0.1,12.5,-1.2,-2.7
O=[N+]([O-])c1c(Nc2ccccc2O)ccc2nonc12,-2.1,3.5,1.6,8.0,-4.6,-8.4
CNC(C)C(=O)NC(C(=O)NC(C)C(=O)NNc1ccccc1)C(C)C (stereo not drawn),-2.1,-4.4,0.8,-18.0,-5.7,1.5
C=CCn1c2c(c(=O)[nH]c1=S)CN(C(C)c1ccccc1)CN2 (stereo not drawn),-2.9,1.2,1.4,1.1,4.2,-0.8
SMILES,M5 ag,CHRM5 PAM,CHRM4 agonist,M4 antag,CHRM5 antagonist,M4 PAM
Cc1sc(NC(=S)NC(=O)c2ccco2)c(C(N)=O)c1C,0.9,-18.9,12.8,0.5,31.4*,-5.6
CCn1ccc(C(=O)NC2=C(C#N)CCC2)n1,0.7,21.5*,-1.4,-2.3,-0.7,-2.2
COc1cccc(N=Nc2ccc3cccnc3c2O)c1,42.4*,-18.8,43.2*,19.1,21.0,-13.1
COc1ccc(Oc2c(C)oc3c(CN4CCOCC4)c(O)ccc3c2=O)cc1,-8.0,-21.8,1.1,41.4*,10.5,-15.0
CN(C)/C=N/c1ncc(C(=O)c2ccc(Cl)cc2Cl)s1,0.4,-4.3,1.9,-0.4,8.5,4.2
COc1ccc(CNCc2cn(-c3cccc(F)c3)nc2-c2ccc(C)o2)cc1,5.6,-1.1,4.0,34.1*,-3.5,7.4
COc1ccc([C@H]2CC(=O)C=C(c3ccc(CNC(=O)OC(C)(C)C)cc3)C2)cc1,1.7,-39.3,25.2,27.6*,26.6,-13.7
COc1ccc(OCC(O)CN2CCC(CN3C(=O)c4cccc5cccc(c45)C3=O)CC2)cc1 (stereo not drawn),-17.0,-0.8,11.7,27.5*,9.1,-52.0
O=C(Nc1ccc(F)cc1)Nc1cccnc1Cl,2.7,-6.6,3.5,32.3*,1.4,-16.6
CC(C)CCNC(=O)NC(=O)COc1ncnc2sccc12,6.8,12.6,0.1,-1.5,-16.3,15.0
COc1cc(/C=C2/SC(=S)N(Cc3ccccc3)C2=O)ccc1OCC(=O)O,9.3,4.5,1.4,-6.7,-12.0,0.6
Cc1ccc(S(=O)(=O)N2CC(O)C[C@H]2C(=O)OCC(=O)Nc2ccc(N3CCCCC3)cc2)cc1C (stereo partly drawn),-1.2,5.6,1.8,-5.0,1.2,1.9
c1ccc(C2(CN3CCNC[C@H]3Cc3cccc4ccccc34)CC2)cc1,-3.4,6.5,5.9,9.7,9.3,28.5*
c1cncc(Oc2cccc(Oc3cccnc3)c2)c1,3.3,-8.4,2.8,-1.7,14.4,-5.5
CCN(CC)CCN1C(=O)C(=O)/C(=C(/O)c2c(C)[nH]c(C(=O)OC)c2C)C1c1ccc(OC)cc1 (stereo not drawn),-1.2,-2.2,0.2,2.6,2.6,1.5
COCCCNc1c2c(nc3nnnn13)CCCC2,1.5,14.5,2.8,-4.1,-0.8,17.5
CCOc1ccccc1C1c2[nH]c3ccccc3c2C[C@H]2C(=O)N(C3CCN(Cc4ccccc4)CC3)CC(=O)N12 (stereo partly drawn),-1.7,-3.5,7.3,-4.5,16.1,-15.4
Cc1ccc(-c2nc3sc4c(c3c(=O)n2N)CCCC4)cc1,1.5,9.8,0.0,7.0,0.9,37.7*
